Compound activity (PubChem)
EBI2 antag = EBI2 receptor antagonists, beta-arrestin recruitment, primary screen, cell-based, luminescence, 7a,25-OHC stimulation, uHTS; 7a,25-OHC stimulated; hit rate 0.81% among 360,000; inhibition, % at 5 µM; in the data active means inhibition above about 38%;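 further: enzyme fragment complementation signal reports receptor beta-arrestin coupling in cells; 0% = agonist plus DMSO wells and 100% = wells without agonist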
Target sequence (P32249 whole entry, looked up, the tested form may be a part): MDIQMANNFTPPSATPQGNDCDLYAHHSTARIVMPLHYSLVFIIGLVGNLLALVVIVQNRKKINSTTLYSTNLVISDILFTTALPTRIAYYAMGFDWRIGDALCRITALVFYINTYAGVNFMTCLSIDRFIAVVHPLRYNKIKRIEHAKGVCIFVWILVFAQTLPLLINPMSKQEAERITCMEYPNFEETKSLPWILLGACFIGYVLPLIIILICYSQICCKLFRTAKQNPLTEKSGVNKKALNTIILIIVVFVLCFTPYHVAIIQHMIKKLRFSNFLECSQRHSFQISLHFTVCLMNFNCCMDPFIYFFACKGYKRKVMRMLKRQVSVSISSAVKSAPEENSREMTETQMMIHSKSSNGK
CCR6 antagonist = CCR6 receptor antagonists, primary screen, cell-based, CHO-K1, luminescence, beta-arrestin, uHTS; C-C chemokine receptor type 6 (Homo sapiens), P51684; hit rate 0.49% among 340,000; inhibition, % at 20 µM; CHO-K1 CCR6 PathHunter beta-arrestin, CCL20-stimulated;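 active means compounds whose inhibition of the agonist-driven luminescence signal at 20 µM reaches about 50%, limit read from the data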;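 further: cells stimulated with CCL20 at 14 nM final; plate controls were DMSO with CCL20 for no effect and DMSO without agonist for full effect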
APJ antag = antagonists of human apelin receptor APJ, primary screen, CHO-K1 cells, beta-arrestin complementation, luminescence | P35414 | inhibition, % at 20 µM | hit rate 0.32% among 330,000 | AID 2521, 2010;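 active means inhibition above about 40% at 20 µM, limit read from the data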;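 further: cells challenged with 10 nM apelin-13 agonist together with compound; plate controls were apelin-13 plus DMSO wells for no effect and DMSO wells lacking apelin-13 for full effect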
CXCR6 inh = CXCR6 receptor inhibitors, primary screen, cell-based, beta-arrestin, luminescence, CHO-K1 PathHunter, 1536-well; C-X-C chemokine receptor type 6 (Homo sapiens), O00574; inhibition, % at 20 µM; hit rate 0.36% among 360,000; in the data active means inhibition above about 34%, passing the limit was not always enough;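 further: antagonist mode with CXCL16 agonist at 10 nM final; 0% = 10 nM CXCL16 with DMSO and 100% = unstimulated wells without agonist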
APJ ag = agonists of human apelin receptor APJ, primary screen, CHO-K1 cells, PathHunter beta-arrestin, luminescence. 0% DMSO wells, 100% apelin. AID 2520, 2010. hit rate 0.11% among 330,000. activation, % at 20 µM. P35414;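 active means activation more than six SD over the plate average, tested at 20 µM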;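 further: 0% = DMSO alone and 100% = apelin-13 at 10 nM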
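Incubation: overnight seeding, 90 min compound at 25 °C, 1 h detection; test system: PathHunter CHO-K1 APJ (AGTRL-1) beta-arrestin reporter cells; amount: 1000 cells/well; doses: one dose, 20 µM compound, 1% DMSO; measured by: beta-gal luminescence; measure: agonist-driven arrestin binding to APJ; benchmarks: negative DMSO alone, positive Apelin-13 at 10 nM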
EBI2 conf = EBI2 antagonist hit retest, beta-arrestin, confirmation, cell-based, single concentration, luminescence, 7a,25-OHC stimulation; shares compounds with EBI2 antag; inhibition, % at 5 µM; 7a,25-OHC antagonism; hit rate 29% among 2,400; AID 651997, 2013;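 active means inhibition of at least 50%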
EBI2 ag = EBI2 agonist activity of antagonist hits, confirmation, counter-screen for EBI2 antagonist project, cell-based, single concentration, agonist mode, luminescence; AID 652000, 2013; 2,400 tested, under 10 active; activation, % at 5 µM; EBI2-expressing cells, 60 min; 0% vehicle, 100% 7α,25-dihydroxycholesterol control; shares compounds with EBI2 antag;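 active means activation of at least 50%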
bGal counter = E. coli beta-galactosidase enzyme inhibition, confirmation, counter-screen for EBI2 antagonist project, biochemical, luminescence, single concentration. shares compounds with EBI2 antag. purified beta-galactosidase, luminescent Galacton Star, 15 min. inhibition, % at 5 µM. hit rate 1% among 2,400. AID 652176, 2013;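 active means replicate-average signal at least 3 plate SD below neutral wells, shown as high inhibition, flagging enzyme-inhibiting false positives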;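 further: 0% = DMSO wells with enzyme and 100% = wells lacking enzyme; higher means stronger loss of beta-gal luminescence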
The depositor's hits bear a star; . = no result shown. An excerpt weighted towards active compounds, which were near 1.5% of everything screened.

SMILES	EBI2 antag	CCR6 antagonist	APJ antag	CXCR6 inh	APJ ag	EBI2 conf	EBI2 ag	bGal counter
O=C(NC(=O)c1ccccc1)Nc1ccc(Cl)cn1	-7	6	-60	-7	-2	.	.	.
COc1ccc(CC(=O)N2CCN(S(=O)(=O)c3ccc(Cl)s3)CC2)cc1	27	2	15	2	-1	.	.	.
COC(=O)[C@@]12C[C@@H](CC(=O)N3CCCCC3)C(=O)N(Cc3ccccc3)C1=CCC(C)(C)C2	3	.	.	.	.	.	.	.
O=[N+]([O-])c1ccc(NC(=S)NCCc2ccccc2)cc1	11	23	18	8	-3	.	.	.
Cc1ccc(NC2=CC(=O)CC(c3ccccc3)C2)cc1 (stereo unspecified)	55*	6	2	-6	0	42	2	5
COc1ccc2oc(-c3ccc(NC(=O)c4ccc(N5CCOCC5)c([N+](=O)[O-])c4)cc3)nc2c1	-9	4	-5	6	10	.	.	.
c1ccc(N(c2ccccc2)c2nc(N3CCCC3)nc(-n3ccnc3)n2)cc1	40*	34	27	9	-4	38	3	1
O=c1nc2n(CCO)c3ccccc3cc-2c(=O)[nH]1	-2	9	.	7	.	.	.	.
O=C(CNC(=O)c1ccc(S(=O)(=O)N2CCCC2)cc1)N/N=C/c1ccc(Cl)cc1Cl	75*	11	-4	-8	-3	48	1	2
O=C(/C=C/c1cccc(Br)c1)NCC1CCCCC1	43*	21	0	-2	-3	35	-1	-18
CCOC(=O)N1CCN(C(=O)c2cc3c(s2)-c2ccccc2OC3)CC1	82*	14	6	6	1	74*	-1	-10
CC(C)N1C(=O)C(Cc2nc3ccccc3c(=O)n2-c2ccccc2)c2ccccc21 (stereo unspecified)	12	21	19	4	-3	.	.	.
Cc1ccc(C(=O)Nc2ccccc2C(=O)NCc2ccco2)cc1S(=O)(=O)N1CCCCC1	44*	26	-1	12	-4	28	0	8
COc1ccccc1N1CCN(C(=O)c2cc3cc(Cl)ccc3[nH]2)CC1	89*	-12	-12	-8	2	73*	0	-10
CNC(=S)N(Cc1ccccc1)Cc1cccnc1	-2	-4	4	4	-2	.	.	.
O=C(Nc1ccc(F)cc1)C(c1cc2ccccc2o1)N1CCN(C(=O)c2ccco2)CC1 (stereo unspecified)	3	.	.	.	.	.	.	.
COc1ccc(C(=O)N2CC(c3ccc(Cl)cc3)CC2=O)cc1 (stereo unspecified)	13	2	3	-1	-9	.	.	.
COc1cccc(C(=O)Nc2ccc(NC(=O)Cc3ccccc3)cc2)c1	66*	11	10	-3	1	40	0	8
CCCCC[C@@H](C)N1C[C@@H](COCc2ccccc2)Oc2cc(N3CC[C@H](O)C3)ccc2S1(=O)=O	53*	.	.	3	.	18	-2	-14
CCc1nc2ccc(C(=O)NCCOc3ccc(OC)cc3)cn2c1N(CC)Cc1cccc(Br)c1	74*	.	.	17	.	48	0	5
Cc1sc(NC(=O)C2CSC3(C)CCC(=O)N23)nc1-c1ccc(F)cc1 (stereo unspecified)	6	12	6	4	4	.	.	.
O=C(COC(=O)c1ccc(OC(F)F)cc1)Nc1cccc(S(=O)(=O)NC2=NCCC2)c1	0	7	5	-4	-4	.	.	.
COc1ccc(/C=C2\SC(=NCc3ccccc3)NC2=O)cc1	47*	10	5	-8	-1	39	2	4
COC(=O)C(=Cc1ccc(OCc2ccc([N+](=O)[O-])cc2)c(OC)c1)C(=O)OC	57*	40	9	22	-5	67*	1	3
CN(c1ccc(Cl)cc1)c1cc2c(c3c1ccn3C)C1CCC2O1 (stereo unspecified)	7	.	.	4	.	.	.	.
SMILES	EBI2 antag	CCR6 antagonist	APJ antag	CXCR6 inh	APJ ag	EBI2 conf	EBI2 ag	bGal counter
CCOc1ccc(C(=O)NC(=S)N(Cc2ccccc2)Cc2ccccc2)cc1	7	28	.	33	.	.	.	.
COC(=O)Cc1ccc(NC(=O)c2ccc3c(c2)C(=O)N(Cc2cccnc2)C3=O)cc1	12	4	-13	0	-3	.	.	.
COc1ccccc1N1CCN(C(=O)c2cc3cc(F)ccc3[nH]2)CC1	87*	0	11	-6	-2	58*	2	4
COc1cccc(C(c2cccc(OC)c2)c2ccccc2C(=O)O)c1	-3	6	.	7	.	.	.	.
COc1ccc2[nH]c(=O)c(C(c3nnnn3C3CCCCC3)N3CCN(C)CC3)cc2c1 (stereo unspecified)	-5	12	-1	-12	-2	.	.	.
CCCCCCCCCCCCCCCC(=O)NCCc1c[nH]c2ccccc12	17	10	-73	-1	-1	.	.	.
O=[N+]([O-])c1ccc(C=CC=Cc2ccccc2)cc1	1	.	.	2	.	.	.	.
O=C(Nc1cccc(-c2csc(Nc3cccc(C(F)(F)F)c3)n2)c1)c1cc([N+](=O)[O-])cc(C(F)(F)F)c1	47*	0	-134	-12	9	22	-1	-14
CN1CCN(C(=O)c2ccc3ccccc3c2)CC1	41	11	-14	-5	-4	.	.	.
COC(=O)[C@]12CCCCC=C1N(CCC1=CCCCC1)C(=O)[C@H](CC(=O)NCCC(C)C)C2	2	.	.	9	.	.	.	.
Cc1ccc2[nH]c(C(=O)N3CCN(c4cccc(Cl)c4)CC3)cc2c1	54*	-15	-28	-6	-2	47	0	6
Cc1ccc(-n2nc3c(=O)n(CCCC(=O)NCCN4CCN(C)CC4)nc(C)c3c2C)cc1	-11	11	11	3	-4	.	.	.
C=CCN1C(=O)/C(=C2/Sc3ccccc3N2CC)SC1=S	-8	0	15	-12	-3	.	.	.
O=c1[nH]c(C2CCN(S(=O)(=O)/C=C/c3ccccc3)CC2)nc2c1nnn2Cc1ccc(F)cc1	48*	5	9	-3	-2	33	0	7
CC1(c2nnc(-c3ccc(Cl)cc3)o2)CC(c2c(Cl)cccc2Cl)=NO1 (stereo unspecified)	52*	7	8	-14	-6	60*	0	-18
